Data published in ChEMBL document CHEMBL1123812, “Pyrroloisoquinoline antidepressants. 2. In-depth exploration of structure-activity relationships” (J Med Chem, 1987).
Activity calls are given as the source filed them.

Key:
[1] = target: Sodium-dependent serotonin transporter (Rattus norvegicus) (UniProt P31652); experiment: Ability to inhibit the uptake of [3H]- serotonin(5-HT) 0.1 uM concentration at rat brain synaptosomes; format: functional, subcellular
Outline: (§1)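 Male Wistar rat brain synaptosomes (P2 fraction): hypothalamus for NE, striatum for DA, cerebral cortex for 5-HT. Buffer is Tris- or HEPES-buffered salt medium with glucose, ascorbate and nialamide, pH 7.4 at 37 °C. Preincubated 10 min at 37 °C with compound. Uptake started with [3H]NE 100–300 nM, [3H]DA 50–300 nM or [3H]5-HT 100–200 nM, incubated 3 min (DA) or 6–10 min (NE, 5-HT). Blanks held on ice. Filtered, counted by scintillation.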

[2] = target: Norepinephrine transporter (Rattus norvegicus) (UniProt Q9WTR4); experiment: Ability to inhibit the uptake of [3H]norepinephrine (NE) 0.1 uM concentration at rat brain synaptosomes; format: functional, subcellular; outline: as §1
[3] = species on record: Mus musculus; experiment: Gross behavioral effects ascertained in mice; C indicates overt convulsant; format: functional, organism-based
Outline: (§2)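 Male Swiss Webster mice, 18–24 g, three per dose, given ip doses of 1, 3, 10, 30, 100 and 300 mg/kg. Observed for gross behavior and held for 4 days. Scored as weak (W), stimulant (S), depressant (D) or convulsant (C).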

[4] = tested on: Mus musculus; experiment: Ability to antagonise intraperitoneal dose; inactive (<10% antagonism) at 30 mg/kg is represented as I-30.; format: functional, organism-based; set-up: dose 30 mg/kg
Outline: (§3)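 Nonfasted male Swiss Webster mice, 18–24 g, ten per dose level and in saline controls. Test compound given ip 30 min before tetrabenazine 32 mg/kg ip; dose expressed as free base. Motor activity and ptosis scored. Control response ≤90% corrected by Abbott's formula.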

[5] = species on record: Rattus norvegicus; experiment: Ability to inhibit the uptake of tritiated dopamine (DA) 1 uM concentration; format: functional
Outline: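 Rat brain synaptosomal [3H]dopamine uptake: striatal P2 fraction, test compound at 1.00 μM. Preincubated at 37 °C, then 50–300 nM [3H]DA for 3 min. Blanks on ice. Filtration and scintillation counting; percent inhibition of control uptake.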

[6] = tested on: Mus musculus; experiment: Ability to antagonise intraperitoneal dose; inactive (<10% antagonism) at 30 mgjkg is represented as I-30.; format: functional, organism-based; outline: as §3
[7] = target: Norepinephrine transporter (Rattus norvegicus, UniProt Q9WTR4); experiment: Inhibition of uptake of tritiated norepinephrine (NE) in rat synaptosomes; format: subcellular, Brain
[8] = target: D(1A) dopamine receptor (Rattus norvegicus) (UniProt P18901); experiment: Binding affinity towards Dopamine receptor D1 at 1.0 uM concentration
Outline: (§4)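 Rat brain crude synaptic membranes in 20 mM NaHEPES pH 7.5. Ligands: α1 cortex […] 0.4 nM, nonspecific with (-)-NE 100 μM, 30 min at 25 °C. […] D2 striatum [3H]spiperone 0.05 nM with (+)-butaclamol 1 μM, 45 min at 37 °C. S1 cortex [3H]5-HT 1 nM plus glutathione and MgCl2, with 5-HT 10 μM, 20 min at 37 °C. […] Samples filtered on GF/B and counted.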

[9] = target: Muscarinic acetylcholine receptor (Rattus norvegicus) (UniProt P08482+P08483+P08485+P08911+P10980); experiment: Binding affinity towards Muscarinic acetylcholine receptor at 1.0 uM concentration; format: protein assay
[10] = species on record: Mus musculus; experiment: Gross behavioral effects ascertained in mice; W indicates weak stimulant or depressant activity of little significance.; format: functional, organism-based; outline: as §2
[11] = target: Adrenergic receptor alpha-1 (Rattus norvegicus) (UniProt P15823+P23944+P43140); experiment: Binding affinity towards alpha-1 adrenergic receptor at 1.0 uM concentration; format: protein assay; outline: as §4
[12] = species on record: Mus musculus; experiment: Antagonism of tetrabenazine (TBZ)-induced depression in mice measured for ptosis; format: functional; settings: Mus musculus; read-out: ED50; outline: as §3
[13] = species on record: Mus musculus; experiment: Antagonism of tetrabenazine (TBZ)-induced depression measured in mice by motor activity; format: functional; settings: Mus musculus; read-out: ED50; outline: as §3
[14] = target: D(2) dopamine receptor (Rattus norvegicus) (UniProt P61169); experiment: Binding affinity towards dopamine receptor D2 at 1.0 uM concentration; outline: as §4
[15] = target: Adrenergic receptor alpha-2 (Rattus norvegicus) (UniProt P22086+P19328+P22909); experiment: Binding affinity towards alpha-2 adrenergic receptor at 1.0 uM concentration; format: protein assay
[16] = target: Sodium-dependent dopamine transporter (Rattus norvegicus, UniProt P23977); experiment: Inhibition of the uptake of tritiated dopamine (DA) in rat synaptosomes; format: subcellular, Brain
[17] = species on record: Mus musculus; experiment: Gross behavioral effects ascertained in mice; S indicates significant stimulant properties.; format: functional, organism-based; outline: as §2
[18] = target: D(1A) dopamine receptor (Rattus norvegicus, UniProt P18901); experiment: Binding affinity towards Dopamine receptor D1
[19] = target: Serotonin 2 (5-HT2) receptor (Rattus norvegicus) (UniProt P30994+P08909+P14842); experiment: Binding affinity towards 5-hydroxytryptamine 2 receptor at 1.0 uM concentration; format: protein assay; outline: as §4
[20] = target: T1, Adrenergic receptor alpha-1 (Rattus norvegicus, UniProt P15823+P23944+P43140); experiment: Binding affinity towards alpha-1 adrenergic receptor; format: protein assay
T1 sequence (P15823 whole entry): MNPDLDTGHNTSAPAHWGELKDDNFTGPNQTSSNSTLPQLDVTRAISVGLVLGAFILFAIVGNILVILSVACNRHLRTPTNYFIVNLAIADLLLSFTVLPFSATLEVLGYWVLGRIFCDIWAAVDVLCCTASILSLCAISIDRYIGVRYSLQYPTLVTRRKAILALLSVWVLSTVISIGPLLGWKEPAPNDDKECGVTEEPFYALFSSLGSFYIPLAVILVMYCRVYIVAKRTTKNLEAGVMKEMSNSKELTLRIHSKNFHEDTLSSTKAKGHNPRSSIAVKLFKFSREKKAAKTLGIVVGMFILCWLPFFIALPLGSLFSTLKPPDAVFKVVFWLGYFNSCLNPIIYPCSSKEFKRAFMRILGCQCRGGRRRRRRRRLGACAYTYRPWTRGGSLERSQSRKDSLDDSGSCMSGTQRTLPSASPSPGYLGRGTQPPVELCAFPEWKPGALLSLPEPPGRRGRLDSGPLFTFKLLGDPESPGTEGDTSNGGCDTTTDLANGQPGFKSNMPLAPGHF
T1 sequence (P23944 whole entry): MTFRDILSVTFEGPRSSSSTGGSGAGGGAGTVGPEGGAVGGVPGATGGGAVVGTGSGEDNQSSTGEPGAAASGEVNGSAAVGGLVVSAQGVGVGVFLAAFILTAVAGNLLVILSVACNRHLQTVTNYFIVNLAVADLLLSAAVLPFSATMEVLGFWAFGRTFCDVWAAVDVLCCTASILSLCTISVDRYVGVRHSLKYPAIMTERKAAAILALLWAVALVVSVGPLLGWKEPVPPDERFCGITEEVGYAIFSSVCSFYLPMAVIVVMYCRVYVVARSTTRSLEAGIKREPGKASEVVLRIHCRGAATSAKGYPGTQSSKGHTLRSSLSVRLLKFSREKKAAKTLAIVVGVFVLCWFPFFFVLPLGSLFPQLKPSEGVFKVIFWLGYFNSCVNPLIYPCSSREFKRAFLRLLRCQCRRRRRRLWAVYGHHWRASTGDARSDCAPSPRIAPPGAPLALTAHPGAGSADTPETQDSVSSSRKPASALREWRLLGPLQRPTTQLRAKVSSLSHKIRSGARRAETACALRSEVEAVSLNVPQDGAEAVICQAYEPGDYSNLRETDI
T1 sequence (P43140 whole entry): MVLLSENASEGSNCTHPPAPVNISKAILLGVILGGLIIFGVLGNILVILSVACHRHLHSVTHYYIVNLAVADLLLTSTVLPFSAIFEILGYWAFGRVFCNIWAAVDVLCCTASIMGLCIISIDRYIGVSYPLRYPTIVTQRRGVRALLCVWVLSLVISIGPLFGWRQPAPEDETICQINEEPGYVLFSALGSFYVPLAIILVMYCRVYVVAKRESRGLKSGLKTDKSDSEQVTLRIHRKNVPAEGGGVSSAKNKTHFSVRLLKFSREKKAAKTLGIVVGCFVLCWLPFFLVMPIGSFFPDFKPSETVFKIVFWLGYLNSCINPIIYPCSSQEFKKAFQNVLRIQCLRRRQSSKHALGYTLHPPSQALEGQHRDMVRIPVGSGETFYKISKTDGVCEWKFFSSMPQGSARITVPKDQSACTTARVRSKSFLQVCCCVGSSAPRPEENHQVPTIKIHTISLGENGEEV

[21] = species on record: Mus musculus; experiment: Gross behavioral effects ascertained in mice; W/C indicates weak stimulant or depressant activity of little significance/ overt convulsant; format: functional, organism-based
Outline: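 Male Swiss Webster albino mice, 18–24 g, three per dose, given ip 1, 3, 10, 30, 100 and 300 mg/kg. Gross behaviour observed and held 4 days. Estimated LD50 range from lethality count on day 4. Scored as weak stimulant/depressant, significant stimulant, significant depressant or overt convulsant.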

[22] = tested on: Mus musculus; experiment: Ability to antagonise intraperitoneal administration; weakly active (>=10% and <=30% antagonism) at 30 mg/kg is represented as >30; format: functional; settings: ip; outline: as §3
[23] = target: Serotonin 2 (5-HT2) receptor (Rattus norvegicus, UniProt P30994+P08909+P14842); experiment: Binding affinity towards 5-hydroxytryptamine 2 receptor; format: protein assay
[24] = target: D(2) dopamine receptor (Rattus norvegicus, UniProt P61169); experiment: Binding affinity towards Dopamine receptor D2
[25] = target: Serotonin 1 (5-HT1) receptor (Rattus norvegicus) (UniProt P28564+P30940+P19327+P28565); experiment: Binding affinity towards serotonin S1 receptor at 1.0 uM; format: protein assay; outline: as §4
[26] = target: Sodium-dependent dopamine transporter (Rattus norvegicus) (UniProt P23977); experiment: Ability to inhibit the uptake of [3H]dopamine (DA) 0.1 uM concentration at rat brain synaptosomes; format: functional, subcellular; outline: as §1
Chain of Sodium-dependent dopamine transporter (Rattus norvegicus) (P23977 whole entry): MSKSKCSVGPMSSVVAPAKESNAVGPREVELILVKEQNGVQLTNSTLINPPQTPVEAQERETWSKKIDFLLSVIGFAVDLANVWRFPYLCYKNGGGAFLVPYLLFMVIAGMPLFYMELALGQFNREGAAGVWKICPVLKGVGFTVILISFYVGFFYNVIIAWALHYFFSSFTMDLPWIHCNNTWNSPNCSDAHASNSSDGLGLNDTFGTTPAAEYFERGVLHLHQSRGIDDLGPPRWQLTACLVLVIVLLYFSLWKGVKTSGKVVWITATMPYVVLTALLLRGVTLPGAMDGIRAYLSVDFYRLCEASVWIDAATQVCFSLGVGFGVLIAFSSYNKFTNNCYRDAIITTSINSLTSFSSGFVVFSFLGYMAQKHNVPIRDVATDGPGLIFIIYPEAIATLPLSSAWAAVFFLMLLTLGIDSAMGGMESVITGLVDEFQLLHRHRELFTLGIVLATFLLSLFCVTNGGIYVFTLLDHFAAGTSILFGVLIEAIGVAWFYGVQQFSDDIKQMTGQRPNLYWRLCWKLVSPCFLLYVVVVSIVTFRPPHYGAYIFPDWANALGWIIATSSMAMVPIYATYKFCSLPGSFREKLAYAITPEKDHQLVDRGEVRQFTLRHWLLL

Chain of Sodium-dependent dopamine transporter (P23977 whole entry): as above
Chain of Norepinephrine transporter (Q9WTR4 whole entry): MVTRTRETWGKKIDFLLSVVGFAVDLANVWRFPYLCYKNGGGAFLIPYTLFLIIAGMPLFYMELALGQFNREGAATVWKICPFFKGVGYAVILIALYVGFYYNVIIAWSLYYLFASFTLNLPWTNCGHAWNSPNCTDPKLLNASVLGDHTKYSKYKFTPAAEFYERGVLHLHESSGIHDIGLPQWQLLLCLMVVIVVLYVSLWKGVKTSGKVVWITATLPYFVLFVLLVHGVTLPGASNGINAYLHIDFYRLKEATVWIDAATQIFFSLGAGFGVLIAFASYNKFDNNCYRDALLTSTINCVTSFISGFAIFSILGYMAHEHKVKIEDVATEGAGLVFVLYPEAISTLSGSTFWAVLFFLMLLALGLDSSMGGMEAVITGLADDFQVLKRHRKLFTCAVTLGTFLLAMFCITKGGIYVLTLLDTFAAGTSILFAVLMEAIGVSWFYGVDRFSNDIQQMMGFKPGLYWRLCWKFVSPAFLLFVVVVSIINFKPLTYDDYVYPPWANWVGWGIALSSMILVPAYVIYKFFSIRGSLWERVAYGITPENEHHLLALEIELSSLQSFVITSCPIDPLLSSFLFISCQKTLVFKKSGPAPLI
Chain of Norepinephrine transporter (Rattus norvegicus) (Q9WTR4 as listed by the source): as the sequence (Q9WTR4 whole entry) above
Chain of D(1A) dopamine receptor (P18901 whole entry): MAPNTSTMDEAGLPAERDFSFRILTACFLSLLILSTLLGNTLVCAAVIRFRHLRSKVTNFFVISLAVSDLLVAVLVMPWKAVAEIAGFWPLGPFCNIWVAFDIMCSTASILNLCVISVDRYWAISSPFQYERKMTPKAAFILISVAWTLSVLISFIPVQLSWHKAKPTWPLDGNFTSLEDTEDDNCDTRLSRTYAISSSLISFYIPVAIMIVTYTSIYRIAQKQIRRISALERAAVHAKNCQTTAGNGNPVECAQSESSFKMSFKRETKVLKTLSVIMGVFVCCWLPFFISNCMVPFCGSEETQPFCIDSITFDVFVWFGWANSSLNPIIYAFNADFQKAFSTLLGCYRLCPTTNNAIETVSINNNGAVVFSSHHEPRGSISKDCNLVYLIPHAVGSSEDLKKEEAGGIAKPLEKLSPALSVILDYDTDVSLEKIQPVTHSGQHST
Chain of D(2) dopamine receptor (Rattus norvegicus) (P61169 whole entry): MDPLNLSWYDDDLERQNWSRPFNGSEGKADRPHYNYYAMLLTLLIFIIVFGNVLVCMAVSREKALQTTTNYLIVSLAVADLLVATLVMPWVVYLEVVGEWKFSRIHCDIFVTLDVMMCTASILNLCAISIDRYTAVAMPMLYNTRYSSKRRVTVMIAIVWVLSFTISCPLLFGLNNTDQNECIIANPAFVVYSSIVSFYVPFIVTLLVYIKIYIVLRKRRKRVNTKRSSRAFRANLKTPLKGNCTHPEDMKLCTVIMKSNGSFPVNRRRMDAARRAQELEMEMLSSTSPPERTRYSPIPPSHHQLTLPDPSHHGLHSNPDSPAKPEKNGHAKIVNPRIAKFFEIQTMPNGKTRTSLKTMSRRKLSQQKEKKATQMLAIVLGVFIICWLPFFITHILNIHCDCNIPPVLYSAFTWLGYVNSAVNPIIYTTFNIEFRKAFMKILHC
Chain of Sodium-dependent serotonin transporter (Rattus norvegicus) (P31652 whole entry): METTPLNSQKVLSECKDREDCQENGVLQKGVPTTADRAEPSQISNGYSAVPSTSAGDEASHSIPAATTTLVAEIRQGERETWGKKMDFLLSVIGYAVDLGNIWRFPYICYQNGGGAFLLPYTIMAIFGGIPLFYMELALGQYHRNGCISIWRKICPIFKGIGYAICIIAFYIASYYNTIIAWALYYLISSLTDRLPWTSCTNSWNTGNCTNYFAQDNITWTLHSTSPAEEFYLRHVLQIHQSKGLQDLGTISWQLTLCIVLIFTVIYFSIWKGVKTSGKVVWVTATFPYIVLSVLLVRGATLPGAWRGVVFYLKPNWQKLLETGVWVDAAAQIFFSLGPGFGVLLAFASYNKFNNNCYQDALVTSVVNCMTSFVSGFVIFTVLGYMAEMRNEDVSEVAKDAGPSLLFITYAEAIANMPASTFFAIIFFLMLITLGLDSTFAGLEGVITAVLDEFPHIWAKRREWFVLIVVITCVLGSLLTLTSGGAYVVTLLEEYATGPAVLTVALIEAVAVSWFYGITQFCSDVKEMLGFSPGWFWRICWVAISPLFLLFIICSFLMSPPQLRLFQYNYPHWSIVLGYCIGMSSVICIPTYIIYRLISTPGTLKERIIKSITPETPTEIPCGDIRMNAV
Chain of D(1A) dopamine receptor (Rattus norvegicus) (P18901 whole entry): as the sequence (P18901 whole entry) above
Chain of D(2) dopamine receptor (P61169 whole entry): as the sequence (P61169 whole entry) above
Chain of Serotonin 2 (5-HT2) receptor (Rattus norvegicus) (P08909 whole entry, looked up): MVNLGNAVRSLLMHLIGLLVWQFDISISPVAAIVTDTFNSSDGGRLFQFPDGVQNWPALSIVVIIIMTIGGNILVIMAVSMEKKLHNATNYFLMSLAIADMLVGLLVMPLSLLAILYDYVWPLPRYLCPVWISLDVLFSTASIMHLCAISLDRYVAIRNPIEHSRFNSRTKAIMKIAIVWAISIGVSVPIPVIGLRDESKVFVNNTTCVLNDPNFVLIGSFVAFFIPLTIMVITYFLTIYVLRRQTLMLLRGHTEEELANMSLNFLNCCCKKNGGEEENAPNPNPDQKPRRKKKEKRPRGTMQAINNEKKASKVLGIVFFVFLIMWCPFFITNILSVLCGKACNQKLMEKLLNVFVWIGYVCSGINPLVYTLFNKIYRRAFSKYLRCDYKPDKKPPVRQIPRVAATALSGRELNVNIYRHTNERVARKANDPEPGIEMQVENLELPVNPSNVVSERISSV
Chain of Serotonin 2 (5-HT2) receptor (Rattus norvegicus) (P14842 whole entry, looked up): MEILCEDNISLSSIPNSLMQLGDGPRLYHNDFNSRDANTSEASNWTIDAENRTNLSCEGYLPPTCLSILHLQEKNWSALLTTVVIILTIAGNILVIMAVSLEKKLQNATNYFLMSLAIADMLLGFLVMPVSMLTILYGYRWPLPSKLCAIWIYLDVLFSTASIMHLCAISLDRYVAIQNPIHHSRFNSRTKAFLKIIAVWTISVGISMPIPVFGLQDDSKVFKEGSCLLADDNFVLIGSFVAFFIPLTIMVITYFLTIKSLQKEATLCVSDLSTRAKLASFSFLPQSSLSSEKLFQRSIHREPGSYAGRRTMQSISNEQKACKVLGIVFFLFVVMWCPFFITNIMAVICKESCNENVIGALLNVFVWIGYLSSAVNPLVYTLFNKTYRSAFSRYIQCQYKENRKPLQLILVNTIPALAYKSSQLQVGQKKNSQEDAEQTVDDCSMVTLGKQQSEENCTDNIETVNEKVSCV
Chain of Serotonin 2 (5-HT2) receptor (Rattus norvegicus) (P30994 whole entry, looked up): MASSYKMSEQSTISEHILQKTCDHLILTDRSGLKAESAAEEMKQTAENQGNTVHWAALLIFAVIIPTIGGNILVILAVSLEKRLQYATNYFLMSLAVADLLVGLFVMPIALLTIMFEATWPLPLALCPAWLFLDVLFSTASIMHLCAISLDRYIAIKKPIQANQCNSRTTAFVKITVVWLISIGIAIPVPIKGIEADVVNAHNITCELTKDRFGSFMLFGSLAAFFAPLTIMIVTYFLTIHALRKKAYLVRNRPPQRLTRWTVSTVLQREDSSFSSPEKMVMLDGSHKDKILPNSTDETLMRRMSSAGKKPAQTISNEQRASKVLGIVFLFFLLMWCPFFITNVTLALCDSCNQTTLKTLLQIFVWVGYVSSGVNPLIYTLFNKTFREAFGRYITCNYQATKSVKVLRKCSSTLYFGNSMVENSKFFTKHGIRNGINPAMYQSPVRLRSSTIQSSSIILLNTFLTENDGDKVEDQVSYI

SMILES	Ki [7] [nM]	inhibition [9] [%]	inhibition [15] [%]	Ki [16] [nM]	behavior [10]	ED50 [12] [mg/kg]	ED50 [13] [mg/kg]	further results
c1ccc([C@H]2CN3CC[C@@H]4CCCC[C@@]43c3ccccc32)cc1								inhibition [1]: 9%; inhibition [2]: 3%; behavior [3]: Overt convulsant; ED50 [4]: inactive; Inhibition [5]: 17%; ED50 [6]: inactive
Cl.c1ccc([C@@H]2CN3CCC[C@H]3c3ccccc32)cc1				160				ED50 at 30 mg/kg [22]: > 30 mg/kg
O=[N+]([O-])c1ccc([C@@H]2CN3CCC[C@H]3c3ccccc32)cc1					Weak		> 30	inhibition [1]: 25%; inhibition [2]: 10%; ED50 at 30 mg/kg [22]: > 30 mg/kg; inhibition [26]: 21%

The remaining molecules from weak to strong by Ki [16], led by results:

Ki [7] [nM]	inhibition [9] [%]	inhibition [15] [%]	Ki [16] [nM]	SMILES	behavior [10]	ED50 [12] [mg/kg]	ED50 [13] [mg/kg]	further results
10.5	0	21	43.5	Br.Oc1cc2c(cc1O)[C@H]1CCCN1C[C@H]2c1ccccc1		0.53	0.87	behavior [17]: Stimulant; Ki [18]: 106 nM; inhibition [19]: 46%; Ki [20]: 87 nM; inhibition [14]: 20%
24			40	C[C@@]12CCCN1C[C@H](c1ccccc1)c1ccccc12		3.8	9.2	behavior [21]: Weak/Overt convulsant
0.65	1	37	15.8	COc1cccc([C@@H]2CN3CCC[C@@H]3c3ccccc32)c1	Partial stimulant	0.07	~0.2	inhibition [8]: 40%; inhibition [11]: 87%; inhibition [14]: 27%
0.55	0	25	7.7	Br.Fc1ccc([C@@H]2CN3CCC[C@@H]3c3cc(F)ccc32)cc1	Partial stimulant	0.05	> 30	Ki [23]: 7.4 nM; Ki [24]: 241 nM; Ki [18]: 183 nM; inhibition [25]: -6%; Ki [20]: 536 nM
